According to ChEMBL document CHEMBL5712087, “Targeting bromodomain-containing protein 4 (BRD4) inhibits MYC expression in colorectal cancer cells” (Neoplasia, 2019):
The source made the active and inactive calls.

Tests used:
[1] = molecular target: Bromodomain-containing protein 4 (Homo sapiens) (UniProt O60885); conditions: HCT-116, dose 500-1000 nM, time 24.0 hrs
[2] = test system: HT-29; assay: Inhibition of colony formation in human HT-29 cells at 500 to 1000 nM by crystal violet staining analysis; assay type: functional, cell-based; conditions: dose 500-1000 nM
Summary of the method: (§1)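 Exponentially growing cells (1-2x10^3) plated in six-well plates; after 48 h treated with indicated concentrations for 3–5 days, then methanol-fixed and crystal violet stained. Cell lines maintained at 37 °C, 5% CO2 in serum-supplemented medium, STR-validated, mycoplasma-tested, <15 passages.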

[3] = molecular target: Bromodomain-containing protein 4 (Homo sapiens) (UniProt O60885); conditions: LS174T, dose 500-1000 nM, time 24.0 hrs
[4] = molecular target: Bromodomain-containing protein 4 (Homo sapiens) (UniProt O60885); conditions: HCT-116, dose 500-1000 nM, time 24.0 hrs; remark: listed apart in the source
[5] = molecular target: Bromodomain-containing protein 4 (Homo sapiens) (UniProt O60885); conditions: HT-29, dose 500-1000 nM, time 24.0 hrs
[6] = molecular target: Bromodomain-containing protein 4 (Homo sapiens) (UniProt O60885); conditions: COLO 320, dose 500-1000 nM, time 24.0 hrs
[7] = molecular target: Bromodomain-containing protein 4 (Homo sapiens) (UniProt O60885); conditions: LS174T, dose 500-1000 nM, time 24.0 hrs; remark: listed apart in the source
[8] = molecular target: Bromodomain-containing protein 4 (Homo sapiens) (UniProt O60885); conditions: DLD-1, dose 500-1000 nM, time 24.0 hrs
[9] = test system: SW480; assay: Inhibition of colony formation in human SW480 cells at 500 to 1000 nM by crystal violet staining analysis; assay type: functional, cell-based; conditions: dose 500-1000 nM
Summary of the method: as §1

[10] = test system: HCT-116; assay: Inhibition of colony formation in human HCT116 p53+/+ cells at 500 to 1000 nM by crystal violet staining analysis; assay type: functional, cell-based; conditions: dose 500-1000 nM
Summary of the method: as §1

[11] = test system: LS174T; assay: Inhibition of colony formation in human LS174T cells at 500 to 1000 nM by crystal violet staining analysis; assay type: functional, cell-based; conditions: dose 500-1000 nM
Summary of the method: as §1

[12] = molecular target: Bromodomain-containing protein 4 (Homo sapiens) (UniProt O60885); conditions: LS174T, dose 500-1000 nM, time 24.0 hrs; remark: listed apart in the source
[13] = test system: COLO 320; assay: Inhibition of colony formation in human COLO 320 cells at 500 to 1000 nM by crystal violet staining analysis; assay type: functional, cell-based; conditions: dose 500-1000 nM
Summary of the method: as §1

[14] = molecular target: Bromodomain-containing protein 4 (Homo sapiens) (UniProt O60885); conditions: SW480, dose 500-1000 nM, time 24.0 hrs
[15] = test system: DLD-1; assay: Inhibition of colony formation in human DLD-1 cells at 500 to 1000 nM by crystal violet staining analysis; assay type: functional, cell-based; conditions: dose 500-1000 nM
Summary of the method: as §1

[16] = test system: HCT-116; assay: Inhibition of colony formation in human HCT116 p53-/- cells at 500 to 1000 nM by crystal violet staining analysis; assay type: functional, cell-based; conditions: dose 500-1000 nM
Summary of the method: as §1

Measured: inhibition

Cc1sc2c(c1C)C(c1ccc(Cl)cc1)=N[C@@H](CC(=O)OC(C)(C)C)c1nnc(C)n1-2
active: all assays above
